In ChEMBL document CHEMBL1150326 (Bioorg Med Chem, 2008):
The source made the active and inactive calls. The calls are words filed in the database; no cut-off is given here.

What was measured:
HCT-116 = experiment: Cytotoxicity against human HCT116 cells after 72 hrs by SRB assay; type: functional, cell-based; conditions: HCT-116, 72 h
Outline: (§1)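 Solid tumour cells (breast MX-1, colon HCT116) exposed for 72 h. Growth measured by SRB assay. IC50 obtained by median-effect plot from six or seven concentrations, in duplicate or triplicate.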

CCRF-CEM [1] = experiment: Cytotoxicity against taxol-resistant human CCRF-CEM cells after 72 hrs by XTT assay; type: functional, cell-based
Outline: (§2)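 Leukaemic CCRF-CEM cells and their taxol- and vinblastine-resistant sublines exposed for 72 h. XTT assay read at 450 and 630 nm after 6 h with phenazine methosulfate-XTT at 37 °C. IC50 obtained by the median-effect principle from six or seven concentrations, in duplicate or triplicate.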

CCRF-CEM [2] = experiment: Cytotoxicity against human CCRF-CEM cells after 72 hrs by XTT assay; type: functional, cell-based; outline: as §2
MX1 [3] = experiment: Antitumor activity in human MX1 cells xenografted mouse assessed as complete tumor remission at 100 mg/kg, iv administered in Q2D x 5 schedule; type: functional, organism-based; parameters: dose 100 mg/kg
[4] = Stability in rat plasma assessed as half life at 5 ug/mL by HPLC; type: ADME, cell-free
Outline: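 Rat plasma (100 µL, 5 µg/mL compound) deproteinised with acetonitrile (1:2), centrifuged at 10,000 g for 10 min and filtered. Analysed by HPLC on methanol:10 mM NaH2PO4 (60:40, pH 3.0) at 0.8 mL/min, UV 266 nm, quantified by peak area. Detection limit 20 ng/mL; n = 4.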

U-87 MG = experiment: Antitumor activity in human U87 MG cells xenografted mouse at 100 mg/kg, iv administered in Q2D x 5 schedule; type: functional, organism-based; parameters: dose 100 mg/kg; conditions: U-87MG ATCC
MX1 [5] = experiment: Cytotoxicity against human MX1 cells after 72 hrs by SRB assay; type: functional, cell-based; conditions: MX1, 72 h; outline: as §1
[6] = Cytotoxicity against human H1299 cells; type: functional, cell-based; conditions: NCI-H1299
CCRF-CEM [7] = experiment: Selectivity ratio of IC50 for vinblastine-resistant human CCRF-CEM cells to IC50 for human CCRF-CEM cells; type: functional
Outline: (§3)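 Fold resistance: IC50 in the taxol- or vinblastine-resistant CCRF-CEM subline divided by the IC50 in parent CCRF-CEM.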

CCRF-CEM [8] = experiment: Cytotoxicity against vinblastine-resistant human CCRF-CEM cells after 72 hrs by XTT assay; type: functional, cell-based; outline: as §2
CCRF-CEM [9] = experiment: Selectivity ratio of IC50 for taxol-resistant human CCRF-CEM cells to IC50 for human CCRF-CEM cells; type: functional; outline: as §3
Mus musculus [10] = experiment: Toxicity against human MX1 cells xenografted mouse assessed as body weight loss at 100 mg/kg, iv administered in Q2D x 5 schedule; type: organism-based; parameters: dose 100 mg/kg, route intravenous; conditions: in vivo
Outline: (§4)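 Nude nu/nu male mice (8 weeks or older, 22 g or more) carrying xenografts, given i.v. tail-vein injections in DMSO/Tween 80/saline vehicle, n = 3. Host toxicity taken as body weight change from the initial pretreatment weight, tracked through and after dosing.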

[11] = Chemical stability assessed as half life at 1 mg in DMSO/Tween 80/normal saline solution; type: physicochemical
Outline: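 1 mg of compound held in i.v. vehicle (DMSO/Tween 80/normal saline, 0.5:0.4:1.6 v/v/v). Degradation followed by silica TLC (CHCl3/MeOH 10:1) and confirmed by reversed-phase HPLC.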

NCI-H1299 [12] = experiment: Induction of DNA interstrand cross linking in 20 Gy irradiated human H1299 cells at 10 uM after 1 hr by comet assay; type: functional
Outline: (§5)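 H1299 cells (2 × 10^5) plated and grown for 32 h at 37 °C in 5% CO2, then drug-treated for 1 h. Cells given 20 Gy irradiation and embedded in 1.2% low-melting agarose for a modified comet assay under subdued light. Tail moment scored in 100 cells. Cross-linking % = [1 − (TMdi−TMcu)/(TMci−TMcu)] × 100. Three experiments, mean ± SD.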

Mus musculus [13] = experiment: Toxicity against human U87 MG cells xenografted mouse assessed as body weight loss at 100 mg/kg, iv administered in Q2D x 5 schedule; type: organism-based, U-87MG ATCC; parameters: dose 100 mg/kg, route intravenous; conditions: in vivo; outline: as §4
MX1 [14] = experiment: Antitumor activity in human MX1 cells xenografted mouse assessed as complete tumor remission at 30 mg/kg, iv administered in Q2D x 5 schedule; type: functional, organism-based; parameters: dose 30 mg/kg
Mus musculus [15] = experiment: Toxicity against human MX1 cells xenografted mouse assessed as body weight loss at 30 mg/kg, iv administered in Q2D x 5 schedule; type: organism-based; parameters: dose 30 mg/kg, route intravenous; conditions: in vivo; outline: as §4
[16] = Stability in mouse assessed as half life; type: ADME, organism-based; conditions: in vivo
NCI-H1299 [17] = experiment: Induction of DNA interstrand cross linking in 20 Gy irradiated human H1299 cells at 200 uM after 1 hr by comet assay; type: functional; outline: as §5
Mus musculus [18] = experiment: Toxicity against human MX1 cells xenografted mouse assessed as body weight loss at 75 mg/kg, iv administered in Q2D x 8 schedule; type: organism-based; parameters: dose 75 mg/kg, route intravenous; conditions: in vivo
MX1 [19] = experiment: Antitumor activity in human MX1 cells xenografted mouse assessed as complete tumor remission at 75 mg/kg, iv administered in Q2D x 8 schedule; type: functional, organism-based; parameters: dose 75 mg/kg
MX1 [20] = experiment: Antitumor activity in human MX1 cells xenografted mouse assessed as complete tumor remission at 50 mg/kg, iv administered in Q2D x 8 schedule; type: functional, organism-based; parameters: dose 50 mg/kg
Mus musculus [21] = experiment: Toxicity against human MX1 cells xenografted mouse assessed as body weight loss at 50 mg/kg, iv administered in Q2D x 8 schedule; type: organism-based; parameters: dose 50 mg/kg, route intravenous; conditions: in vivo; outline: as §4
MX1 [22] = experiment: Antitumor activity in human MX1 cells xenografted mouse assessed as complete tumor suppression at 50 mg/kg, iv administered in Q2D x 8 schedule; type: functional, organism-based; parameters: dose 50 mg/kg

SMILES | IC50 (HCT-116) | IC50 (CCRF-CEM [1]) | IC50 (CCRF-CEM [2]) | IC50 (MX1 [5]) | Ratio IC50 (CCRF-CEM [7]) | IC50 (CCRF-CEM [8]) | Ratio IC50 (CCRF-CEM [9]) | further results
Cc1ccc(Nc2c3ccccc3nc3c(C)cccc23)cc1NC(=O)Nc1ccc(N(CCCl)CCCl)cc1 | 0.437 µM | 0.0918 µM | 0.0778 µM | 0.24 µM | 1.64 | 0.128 µM | 1.18 | Activity (MX1 [3]): Active; half-life at 5 ug/mL [4]: 2.26 days; Activity (U-87 MG): Active; IC50 [6]: 0.51 µM; Activity (Mus musculus [10]): 10%; half-life [11]: 55 days; Activity (NCI-H1299 [12]): 39.2%; Activity (Mus musculus [13]): 15%
Cc1cccc2c(Nc3cc(CO)cc(NC(=O)Nc4ccc(N(CCCl)CCCl)cc4)c3)c3ccccc3nc12 | 0.263 µM | 0.394 µM | 0.0311 µM | 0.125 µM | 57.5 | 1.79 µM | 12.7 | Activity (MX1 [14]): Active; Activity (Mus musculus [15]): 10%; half-life [11]: 59 days
COc1ccc(NC(=O)Nc2ccc(N(CCCl)CCCl)cc2)cc1Nc1c2ccccc2nc2c(C)cccc12 | 0.571 µM | 0.0574 µM | 0.0297 µM | 1.81 µM | 1.3 | 0.0306 µM | 1.93 | –
Cc1ccc(NC(=O)Nc2ccc(N(CCCl)CCCl)cc2)cc1Nc1c2ccccc2nc2c(C)cccc12 | 0.158 µM | 0.023 µM | 0.0114 µM | 0.589 µM | 2.15 | 0.0245 µM | 2.02 | –
OCc1cc(Nc2c3ccccc3nc3ccccc23)cc(OCCN(CCCl)CCCl)c1 | 0.0065 µM | 0.0032 µM | 0.00333 µM | – | 3.84 | 0.0128 µM | 0.96 | half-life [16]: < 0.0174 days
Cc1ccc(Nc2c3ccccc3nc3ccccc23)cc1NC(=O)Nc1ccc(N(CCCl)CCCl)cc1 | 0.265 µM | 0.0347 µM | 0.0167 µM | 0.584 µM | 2 | 0.0334 µM | 2.08 | –
COc1cc(NC(=O)Nc2ccc(N(CCCl)CCCl)cc2)cc(Nc2c3ccccc3nc3c(C(=O)NCCN(C)C)cccc23)c1 | 0.11 µM | 0.0302 µM | 0.0132 µM | 0.638 µM | 72 | 0.951 µM | 2.29 | –
N[C@@H](Cc1ccc(N(CCCl)CCCl)cc1)C(=O)O [MELPHALAN] | – | – | – | – | – | – | – | Activity (NCI-H1299 [17]): 47.3%
COc1ccc(Nc2c3ccccc3nc3c(C)cccc23)cc1NC(=O)Nc1ccc(N(CCCl)CCCl)cc1 | 0.0749 µM | 0.0115 µM | 0.0092 µM | 0.367 µM | 2.76 | 0.0246 µM | 1.25 | –
O=C(Nc1ccc(N(CCCl)CCCl)cc1)Nc1c2ccccc2nc2ccccc12 | 0.9 µM | 0.385 µM | 0.229 µM | 0.81 µM | 1.65 | 0.378 µM | 1.68 | –
Cc1ccc(NC(=O)Nc2ccc(N(CCCl)CCCl)cc2)cc1Nc1c2cccc(C)c2nc2c(C(=O)NCCN(C)C)cccc12 | 0.06 µM | 0.176 µM | 0.0119 µM | 0.0601 µM | 25.4 | 0.303 µM | 14.7 | –
COc1cc(NC(=O)Nc2ccc(N(CCCl)CCCl)cc2)cc(Nc2c3ccccc3nc3c(C)cccc23)c1 | 0.242 µM | 0.0498 µM | 0.0296 µM | 0.868 µM | 1.46 | 0.0433 µM | 1.68 | –
Cc1cc(NC(=O)Nc2ccc(N(CCCl)CCCl)cc2)cc(Nc2c3ccccc3nc3ccccc23)c1 | 0.816 µM | 0.384 µM | 0.141 µM | 0.529 µM | 4.2 | 0.593 µM | 2.72 | Activity (Mus musculus [18]): 10%; Activity (MX1 [19]): Active
COc1ccc(Nc2c3ccccc3nc3ccccc23)cc1NC(=O)Nc1ccc(N(CCCl)CCCl)cc1 | 0.256 µM | 0.0338 µM | 0.0077 µM | 1.2 µM | 7.13 | 0.0549 µM | 4.39 | –
O=C(Nc1ccc(N(CCCl)CCCl)cc1)Nc1cc(CO)cc(Nc2c3ccccc3nc3ccccc23)c1 | 0.216 µM | 17.2 µM | – | 0.369 µM | – | – | 304 | Activity (MX1 [20]): inactive; half-life [11]: 55 days; Activity (Mus musculus [21]): 10%; Activity (MX1 [22]): Active
CC(=O)O[C@H]1C(=O)[C@@]2(C)[C@H]([C@H](OC(=O)c3ccccc3)[C@]3(O)C[C@H](OC(=O)[C@H](O)[C@@H](NC(=O)c4ccccc4)c4ccccc4)C(C)=C1C3(C)C)[C@]1(OC(C)=O)CO[C@@H]1C[C@@H]2O [PACLITAXEL] | 0.0013 µM | – | 0.0013 µM | 0.035 µM | 980 | 1.27 µM | 330 | –
COc1ccc(NC(=O)Nc2ccc(N(CCCl)CCCl)cc2)cc1Nc1c2ccccc2nc2ccccc12 | 0.188 µM | 0.0588 µM | 0.0442 µM | 0.591 µM | 1.24 | 0.0548 µM | 1.33 | –
CC[C@]1(O)C[C@@H]2CN(CCc3c([nH]c4ccccc34)[C@@](C(=O)OC)(c3cc4c(cc3OC)N(C)[C@H]3[C@@](O)(C(=O)OC)[C@H](OC(C)=O)[C@]5(CC)C=CCN6CC[C@]43[C@@H]65)C2)C1 [VINBLASTINE] | 0.0018 µM | – | – | 0.0029 µM | – | – | – | –
COc1cc(NC(=O)Nc2ccc(N(CCCl)CCCl)cc2)cc(Nc2c3ccccc3nc3ccccc23)c1 | 0.496 µM | 0.0504 µM | 0.0375 µM | 1.11 µM | 1.46 | 0.0548 µM | 1.34 | –
